{"source": "paper PMC5086809", "about": "(European journal of pharmacology, 2013)", "target": "T1, human GPR119 receptor (G protein-coupled receptor 119) (Homo sapiens, UniProt Q8TDV5)", "T1 sequence (Q8TDV5 1-335)": "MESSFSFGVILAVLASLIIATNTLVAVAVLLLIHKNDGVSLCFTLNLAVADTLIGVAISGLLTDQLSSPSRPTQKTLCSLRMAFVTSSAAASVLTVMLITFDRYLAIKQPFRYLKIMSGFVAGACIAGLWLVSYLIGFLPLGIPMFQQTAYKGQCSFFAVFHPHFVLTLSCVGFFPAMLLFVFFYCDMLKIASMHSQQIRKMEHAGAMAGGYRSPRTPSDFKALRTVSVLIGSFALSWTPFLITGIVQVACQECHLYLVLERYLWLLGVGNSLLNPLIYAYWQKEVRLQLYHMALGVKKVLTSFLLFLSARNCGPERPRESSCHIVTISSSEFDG", "test": "HTRF cAMP accumulation assay, stable HEK293 cells", "assay_type": "cell-based", "in_short": "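HEK293 cells stably transfected with human GPR119, selected in 800 µg/ml geneticin and kept in 400 µg/ml G418. Test compound in DMEM with 2.5% fatty acid-free BSA, 30 min at room temperature. HTRF read (d2-cAMP plus Eu-cryptate anti-cAMP, 2 h, ex 337/em 665 and 620 nm). cAMP taken from a standard curve; EC50 from a sigmoidal fit; five independent experiments.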"}
{"compound": "CC(C)c1noc(C2CCN(c3ncnc(Nc4ccc(S(C)(=O)=O)cc4F)c3[N+](=O)[O-])CC2)n1", "note": "[AR231453]", "values": [{"measurement": "EC50", "result": 0.011, "unit": "µM"}]}
{"compound": "CCCCC/C=C\\C/C=C\\C/C=C\\CCCCCCC(=O)NCCO", "note": "[Dihomo-γ-linolenoyl ethanolamide]", "values": [{"measurement": "EC50", "result": 25.6, "unit": "µM"}]}
{"compound": "CC/C=C\\C/C=C\\C/C=C\\C/C=C\\C/C=C\\C/C=C\\CCC(=O)NCCO", "note": "[Docosahexaenoyl ethanolamide]", "values": [{"measurement": "EC50", "result": 63.8, "unit": "µM"}]}
{"compound": "CCCCC/C=C\\C/C=C\\C/C=C\\C/C=C\\CCCCCC(=O)NCCO", "note": "[Docosatetra-7Z,10Z,13Z,16Z-enoyl ethanolamide]", "values": [{"measurement": "EC50", "result": 40.2, "unit": "µM"}]}
{"compound": "CC/C=C\\C/C=C\\C/C=C\\C/C=C\\C/C=C\\CCCC(=O)NCCO", "note": "[Eicosapentaenoyl ethanolamide]", "values": [{"measurement": "EC50", "result": 65.6, "unit": "µM"}]}
{"compound": "CCCCC/C=C\\C/C=C\\CCCCCCCC(=O)NCCO", "note": "[Linoleoyl ethanolamide]", "values": [{"measurement": "EC50", "result": 8.11, "unit": "µM"}]}
{"compound": "CCCCCCCC/C=C\\CCCCCCCC(N)=O", "note": "[Oleamide]", "values": [{"measurement": "EC50", "result": 42.9, "unit": "µM"}]}
{"compound": "CCCCCCCC/C=C\\CCCCCCCC(=O)NCCc1ccc(O)c(O)c1", "note": "[Oleoyl dopamine]", "values": [{"measurement": "EC50", "result": 54.8, "unit": "µM"}]}
{"compound": "CCCCCCCC/C=C\\CCCCCCCC(=O)NCCO", "note": "[Oleoyl ethanolamide]", "values": [{"measurement": "EC50", "result": 7.65, "unit": "µM"}]}
{"compound": "CC(C)(C)OC(=O)N1CCC(OCc2nc(-c3ccncc3)no2)CC1", "note": "[PSN632408]", "values": [{"measurement": "EC50", "result": 7.61, "unit": "µM"}]}
{"compound": "CCCCCCCCCCCCCCCC(=O)NCCO", "note": "[Palmitoyl ethanolamide]", "values": [{"measurement": "EC50", "result": 10.1, "unit": "µM"}]}
